Data: ChEMBL document CHEMBL1121994, “Ammonium 7H-purin-6-yl 1-Thio-beta-D-glucopyranosiduronate, a latent, selective anticancer agent” (J Med Chem, 1982)

Tests used:
Type in all cases: ADME
[1] = Maximum velocity was determined at pH 3.38
Method in brief: (§1)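 Bovine β-glucuronidase in 0.1 M potassium acetate buffer, μ = 0.1 M (KCl), 30 °C. Substrate 4.0×10⁻⁴ to 4.8×10⁻³ M final. Enzyme (30 FU; 42 000 FU when substrate was given in Me₂SO) was added after 20 min; at pH 3.38 the substrate was also added after 20 min. Initial rates came from ΔA/min at 324 nm (Δε = 2×10⁴ M⁻¹cm⁻¹), in duplicate. Vmax was normalized per Fishman unit.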

[2] = Maximum velocity was determined at pH 4.4; method in brief: as §1
[3] = Maximum velocity was determined at pH 4.7; method in brief: as §1
[4] = Maximum velocity was determined at pH 5.58; method in brief: as §1
Bos taurus [5] = species on record: Bos taurus; test: Michaelis constant for hydrolysis catalyzed by Bovine Liver beta-Glucuronidase at pH 3.38; conditions: cattle; method in brief: as §1
Bos taurus [6] = species on record: Bos taurus; test: Michaelis constant for hydrolysis catalyzed by Bovine Liver beta-Glucuronidase at pH 4.40; conditions: cattle, pH 4.4; method in brief: as §1
Bos taurus [7] = species on record: Bos taurus; test: Michaelis constant for hydrolysis catalyzed by Bovine Liver beta-Glucuronidase at pH 4.7; conditions: cattle; method in brief: as §1
Bos taurus [8] = species on record: Bos taurus; test: Michaelis constant for hydrolysis catalyzed by Bovine Liver beta-Glucuronidase at pH 5.58; conditions: cattle; method in brief: as §1
[9] = Maximum velocity was determined at pH 4.40; conditions: pH 4.4; method in brief: as §1

Row | Vmax [1] | Vmax [2] | Vmax [3] | Vmax [4] | Vmax / Km (Bos taurus [5]) | Vmax / Km (Bos taurus [6]) | Vmax / Km (Bos taurus [7]) | Vmax / Km (Bos taurus [8]) | Vmax [9] | Structure (SMILES)
1 | 7.85e-11 | 1.24e-10 | 9.85e-11 | 8.8e-11 | 8.8e-9 | 1.06e-8 | 1.06e-8 | 1.04e-8 | – | NC(=O)C1OC(Sc2[nH]cnc3ncnc2-3)C(O)C(O)C1O (stereo unspecified)
2 | 3.73e-8 | – | 3.92e-8 | 2.18e-8 | 0.000659 | 0.000409 | 0.000297 | 0.0000951 | 3.95e-8 | N.O=C(O)C1OC(Sc2[nH]cnc3ncnc2-3)C(O)C(O)C1O (stereo unspecified)
